Laboratory results as given in ChEMBL document CHEMBL1649411, “Potent antitumor mimetics of annonaceous acetogenins embedded with an aromatic moiety in the left hydrocarbon chain part” (J Med Chem, 2011).

Legend:
MCF7 = test: Cytotoxicity against human MCF7 cells after 72 hrs by MTT assay; assay type: functional; conditions: MCF7, 72 h
Outline: (§1)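 Cells were grown in DMEM with penicillin-streptomycin, L-glutamine and 10% FBS, then seeded at 5 × 10³ cells/well. MTT (5 mg mL^-1 stock) was added for 4 h, then dissolved in DMSO. A570 was read against a 690 nm reference, with at least four replicates. Inhibition was calculated versus blank-corrected vehicle control, giving GI50.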

[1] = Cytotoxicity against HLF after 72 hrs by MTT assay; assay type: cell-based; conditions: human, HLF cells; outline: as §1
A549 = test: Cytotoxicity against human A549 cells after 72 hrs by MTT assay; assay type: functional; conditions: A549, 72 h; outline: as §1
SGC-7901 = test: Cytotoxicity against human SGC7901 cells after 72 hrs by MTT assay; assay type: functional; conditions: SGC-7901, 72 h; outline: as §1
HCT-116 = test: Cytotoxicity against human HCT116 cells after 72 hrs by MTT assay; assay type: functional; conditions: HCT-116, 72 h
Outline: (§2)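 Cells were maintained in F12/DMEM with penicillin-streptomycin, L-glutamine and 10% FBS, and plated at 5 × 10³ cells/well. Sixteen hours later, medium containing compound ([…]) or DMSO vehicle was added for 72 h. MTT (5 mg mL^-1 stock) was applied for 4 h and formazan dissolved in DMSO. Absorbance was read at 570/690 nm in at least quadruplicate. Growth inhibition versus blank-corrected controls gave GI50.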

[2] = Cytotoxicity against human BEAS2B cells after 72 hrs by MTT assay; assay type: cell-based, BEAS-2B; outline: as §1
HT-29 = test: Cytotoxicity against human HT-29 cells after 72 hrs by MTT assay; assay type: functional; conditions: HT-29, 72 h; outline: as §2

SMILES: CCCCCC[C@H](O)COCCOC[C@@H](O)CCCCC(O)CCCCCCCC1=C[C@H](C)OC1=O (stereo partly specified)
- GI50 (MCF7): 5.8 µM
- GI50 at 72 h [1]: 11.1 µM
- GI50 (A549): 10.8 µM
- GI50 (SGC-7901): 2 µM
- GI50 (HCT-116): 4.2 µM
- GI50 at 72 h [2]: > 100 µM
- GI50 (HT-29): 19.4 µM

SMILES: C[C@H]1C=C(CCCCCCCC(O)CCCC[C@H](O)COCCOC[C@@H](O)CCCCC2CCCCC2)C(=O)O1 (stereo partly specified)
- GI50 (MCF7): 1.8 µM
- GI50 at 72 h [1]: 5.5 µM
- GI50 (A549): 4.5 µM
- GI50 (SGC-7901): 0.75 µM
- GI50 (HCT-116): 1.6 µM
- GI50 at 72 h [2]: 61 µM
- GI50 (HT-29): 5.4 µM

SMILES: C[C@H]1C=C(CCCCCCCC(O)CCCC[C@H](O)COCCOC[C@@H](O)CCCc2ccccc2)C(=O)O1 (stereo partly specified)
- GI50 (MCF7): 0.84 µM
- GI50 at 72 h [1]: 7.4 µM
- GI50 (A549): 0.773 µM
- GI50 (SGC-7901): 0.275 µM
- GI50 (HCT-116): 0.394 µM
- GI50 at 72 h [2]: > 100 µM
- GI50 (HT-29): 1.1 µM

SMILES: C[C@H]1C=C(CCCCCCCC(O)CCCC[C@H](O)COCCOC[C@@H](O)CCCc2cccc(O)c2)C(=O)O1 (stereo partly specified)
- GI50 (MCF7): 24.5 µM
- GI50 at 72 h [1]: > 100 µM
- GI50 (A549): 6 µM
- GI50 (SGC-7901): 1 µM
- GI50 (HCT-116): 2.8 µM
- GI50 at 72 h [2]: > 100 µM
- GI50 (HT-29): 69 µM

SMILES: COc1ccc(CCC[C@H](O)COCCOC[C@@H](O)CCCCC(O)CCCCCCCC2=C[C@H](C)OC2=O)cc1 (stereo partly specified)
- GI50 (MCF7): 23.3 µM
- GI50 at 72 h [1]: 11.3 µM
- GI50 (A549): 4.5 µM
- GI50 (SGC-7901): 0.198 µM
- GI50 (HCT-116): 2.3 µM
- GI50 at 72 h [2]: > 100 µM
- GI50 (HT-29): 4.3 µM

SMILES: C[C@H]1C=C(CCCCCCCC(O)CCCC[C@H](O)COCCOC[C@@H](O)CCCc2ccc(-c3ccccc3)cc2)C(=O)O1 (stereo partly specified)
- GI50 (MCF7): 0.154 µM
- GI50 at 72 h [1]: > 100 µM
- GI50 (A549): 0.177 µM
- GI50 (SGC-7901): 0.02 µM
- GI50 (HCT-116): 0.134 µM
- GI50 at 72 h [2]: > 100 µM
- GI50 (HT-29): 0.355 µM

SMILES: COc1ccc2cc(CCC[C@H](O)COCCOC[C@@H](O)CCCCC(O)CCCCCCCC3=C[C@H](C)OC3=O)ccc2c1 (stereo partly specified)
- GI50 (MCF7): 12.6 µM
- GI50 at 72 h [1]: 10 µM
- GI50 (A549): 3.7 µM
- GI50 (SGC-7901): 0.082 µM
- GI50 (HCT-116): 1.1 µM
- GI50 at 72 h [2]: > 100 µM
- GI50 (HT-29): 1.1 µM

SMILES: CCCCCCCCCC[C@H](O)COCCOC[C@@H](O)CCCCCCCCCCCCC1=C[C@H](C)OC1=O
- GI50 (MCF7): 0.276 µM
- GI50 at 72 h [1]: 20.9 µM
- GI50 (A549): 0.305 µM
- GI50 (SGC-7901): 0.065 µM
- GI50 (HCT-116): 0.113 µM
- GI50 at 72 h [2]: 120 µM
- GI50 (HT-29): 0.291 µM
